In article PMC8451875 (British Journal of Clinical Pharmacology, 2021):

Columns and labels:
[1] = healthy participants administered GSK3640254; cited from earlier work
HIV‐1 subtypes = settings: no cross-resistance to currently approved antiretroviral treatments; cited from earlier work
[2] = Phase I 2-way drug interaction study, steady-state plasma pharmacokinetics; format: in vivo, healthy adults
Method in brief: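 After an overnight fast of ≥8 h and a moderate-fat meal 30 min before dosing, each drug was given once daily in fixed sequence. Plasma was sampled predose daily, then postdose on the final dosing day at 1–24 h, extended to 72 h or 96 h. Noncompartmental ln-transformed AUC0-t, Cmax and Ct were fitted by linear mixed model (period fixed, participant random) for GMR and 90% CI. t1/2 was descriptive.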

[3] = Phase I 2-way drug interaction study, safety and tolerability; format: in vivo, healthy adults; settings: for overall drug interaction, tolerability and safety finding: administered alone or in combination, healthy adults
Method in brief: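 Open-label, fixed-sequence study in healthy men and women aged 18–55 years with BMI 18.5–31.0 kg/m2. Each drug was given alone and in combination, with a moderate-fat meal 30 min before dosing. Adverse events were monitored along with clinical laboratory values, vital signs, electrocardiography and physical examination, and summarised descriptively.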

[4] = dolutegravir 50 mg + GSK3640254 200 mg QD, after Day 7 dose, n = 16

Compound | most commonly reported adverse event [1] | inhibition across HIV‐1 subtypes (HIV‐1 subtypes) | GSK3640254 t1/2, geometric mean (SD Ln) [2, 4] | AUC ([2]; human, plasma, 200 mg) [ng·h/mL] | Cmax ([2]; human, plasma, 200 mg) [ng/mL] | Tmax ([2]; human, plasma, 200 mg) [h] | concentration at 24 h ([2]; human, plasma, 200 mg) [ng/mL] | contact dermatitis at the electrocardiographic electrode site ([3]; 16 participants per treatment) [event] | overall drug interaction, tolerability and safety finding [3] | dolutegravir Tmax (median [min, max]) ([2]; dolutegravir 50 mg + GSK3640254 200 mg QD, Day 7, n = 16) | dolutegravir t1/2, geometric mean (SD Ln) [2, 4] | dolutegravir Cmax, geometric mean (SD Ln) ([2]; dolutegravir 50 mg QD alone, Day 5, steady state, moderate-fat meal, plasma, n = 16) | dolutegravir t1/2, geometric mean (SD Ln) ([2]; dolutegravir 50 mg QD alone, after Day 5 dose, n = 16) | concentration at 24 h ([2]; human, plasma, 50 mg) [ng/mL]
C=C(C)[C@@H]1CC[C@]2(NCCN3CCS(=O)(=O)CC3)CC[C@]3(C)[C@H](CC[C@@H]4[C@@]5(C)CC=C(C6=CC[C@@](CF)(C(=O)O)CC6)C(C)(C)[C@@H]5CC[C@]43C)[C@@H]12 [GSK3640254] | headaches | demonstrated inhibition | 23.42 (1.16) h | 26700 | 1680 | 5 | 860 | 1 | not associated with drug–drug interactions or major tolerability or safety findings | – | – | – | – | –
C[C@@H]1CCO[C@H]2Cn3cc(C(=O)NCc4ccc(F)cc4F)c(=O)c(O)c3C(=O)N12 [dolutegravir, reference compound] | – | – | – | – | – | – | – | – | not associated with drug–drug interactions or major tolerability or safety findings | 3.0 (1.0, 4.5) h | 14.69 (1.13) h | 4.96 (1.18) μg/mL | 14.49 (1.13) h | 1370
